Assay results published in ChEMBL document CHEMBL3585325, “Discovery of (1R,2S)-2-{[(2,4-Dimethylpyrimidin-5-yl)oxy]methyl}-2-(3-fluorophenyl)-N-(5-fluoropyridin-2-yl)cyclopropanecarboxamide (E2006): A Potent and Efficacious Oral Orexin Receptor Antagonist” (J Med Chem, 2015).

Columns and labels:
[1] = Volume of distribution at steady state in C57BL/6NCrlCrlj mouse at 1 mg/kg, iv by LC-MS/MS analysis; format: ADME, organism-based; details: in vivo, read-out: Vdss
Procedure, shortened: (§1)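 Male C57BL/6NCrlCrlj mice dosed intravenously at 1 mg/kg in 10% DMSO in water. Blood was taken from the tail vein at set time points and spun to plasma. Concentrations were measured by LC-MS/MS (MRM, positive mode) against a 1/x²-weighted standard curve with internal standard. Parameters came from noncompartmental analysis.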

[2] = Drug uptake in C57BL/6NCrlCrlj mouse CSF at 10 mg/kg, po administered as single dose measured after 3 hrs by LC-MS/MS analysis; format: ADME, organism-based, Cerebrospinal fluid; details: read-out: Drug uptake
Procedure, shortened: (§2)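 Male C57BL/6NCrlCrlj mice given a single 10 mg/kg oral dose as a suspension in 0.5% aqueous methylcellulose. At 1 or 3 h, under pentobarbital anesthesia, CSF was taken from the cisterna magna and then blood from the abdominal aorta (spun to plasma). Samples were acetonitrile-precipitated with deuterated internal standard and run by LC-MS/MS. Values are mean with SEM.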

[3] = AUC (0 to infinity) in C57BL/6NCrlCrlj mouse at 1 mg/kg, iv by LC-MS/MS analysis; format: ADME, organism-based; design: dose 1 mg/kg, time infinity, route intravenous; details: in vivo; procedure, shortened: as §1
[4] = biological target: CYP3A (Homo sapiens, UniProt P08684+P20815+P24462+Q9HB55); assay: Inhibition of CYP3A in human liver microsomes assessed as enzyme activity using midazolam as substrate incubated for 30 mins prior to substrate addition for 10 mins by LC-MS/MS analysis; format: ADME; details: probe midazolam
Procedure, shortened: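 Compound preincubated 30 min at 37 °C with human liver microsomes (0.2 mg/mL), with or without an NADPH-generating system. The mix was diluted 10-fold into a marker-substrate cocktail plus NADPH system and incubated 10 min at 37 °C. Marker metabolites were measured by LC-MS/MS; residual activity with NADPH was expressed relative to without.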

[5] = Tmax in C57BL/6NCrlCrlj mouse at 30 mg/kg, po by LC-MS/MS analysis; format: ADME, organism-based; details: in vivo
[6] = tested on: Mus musculus; assay: Sleep promoting activity in C57BL/6NCrlCrlj mouse assessed as reduction in wakefulness time at 10 mg/kg, po administered immediately prior to beginning of dark cycle measured during first 3 hrs after drug administration by electroencephalogram/electromyogram analysis (reference value: 116.7 min); format: functional
Procedure, shortened: (§3)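 Male C57BL/6NCrlCrlj mice implanted with EEG/EMG electrodes were dosed orally in 10% Cremophor EL, 5% DMSO in saline just before lights-off (ZT12) and recorded from ZT12 to ZT20. Group sizes were n=6 dosed and n=7 vehicle. Stages were scored by software with blinded visual confirmation; cumulative first-3-h times are mean with SEM. Dunnett's test was run after one-way ANOVA.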

[7] = biological target: Cytochrome P450 2D6 (Homo sapiens, UniProt P10635); assay: Inhibition of CYP2D6 in human liver microsomes using bufuralol as susbtrate incubated for 30 mins prior to substrate addition for 10 mins by LC-MS/MS analysis; format: ADME
Sequence of Cytochrome P450 2D6 (P10635 whole entry): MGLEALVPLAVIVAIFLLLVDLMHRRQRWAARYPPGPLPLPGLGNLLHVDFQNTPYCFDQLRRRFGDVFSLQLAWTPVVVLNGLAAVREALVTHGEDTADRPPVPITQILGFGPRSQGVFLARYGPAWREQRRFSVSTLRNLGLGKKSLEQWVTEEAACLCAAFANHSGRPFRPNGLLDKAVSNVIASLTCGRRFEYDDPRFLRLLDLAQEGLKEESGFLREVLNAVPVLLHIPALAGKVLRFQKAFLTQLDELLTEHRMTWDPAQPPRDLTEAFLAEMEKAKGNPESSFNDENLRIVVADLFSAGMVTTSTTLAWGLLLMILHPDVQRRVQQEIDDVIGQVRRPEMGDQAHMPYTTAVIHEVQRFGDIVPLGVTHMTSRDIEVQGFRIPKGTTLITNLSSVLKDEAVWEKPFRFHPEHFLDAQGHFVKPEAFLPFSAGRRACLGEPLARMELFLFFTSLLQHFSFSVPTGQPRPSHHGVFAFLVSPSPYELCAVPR

[8] = Plasma concentration in C57BL/6NCrlCrlj mouse at 10 mg/kg, po administered as single dose measured after 3 hrs by LC-MS/MS analysis; format: ADME, organism-based; procedure, shortened: as §2
[9] = Metabolic stability in human liver microsomes assessed as residual ratio at 0.1 uM after 15 mins by LC-MS analysis; format: ADME; details: read-out: Stability
Procedure, shortened: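 Compound at 0.1 μM in 0.1% DMSO incubated with human liver microsomes (0.2 mg/mL), with or without an NADPH-generating system, for 15 min at 37 °C. Reaction stopped with acetonitrile/methanol (7:3) containing propranolol internal standard. Parent compound was measured by LC-MS; residual ratio given with NADPH relative to without.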

[10] = tested on: Mus musculus; assay: Sleep promoting activity in C57BL/6NCrlCrlj mouse assessed as reduction in wakefulness time at 30 mg/kg, po administered immediately prior to beginning of dark cycle measured during first 3 hrs after drug administration by electroencephalogram/electromyogram analysis (reference value: 116.7 min); format: functional; procedure, shortened: as §3
[11] = tested on: Mus musculus; assay: Sleep promoting activity in C57BL/6NCrlCrlj mouse assessed as increase in non-REM sleep at 30 mg/kg, po administered immediately prior to beginning of dark cycle measured during first 3 hrs after drug administration by electroencephalogram/electromyogram analysis (reference value: 62.6 min); format: functional; procedure, shortened: as §3
[12] = Oral bioavailability in C57BL/6NCrlCrlj mouse at 30 mg/kg by LC-MS/MS analysis; format: ADME, organism-based; details: in vivo
[13] = biological target: Cytochrome P450 2C19 (Homo sapiens, UniProt P33261); assay: Inhibition of CYP2C19 in human liver microsomes using S-mephenytoin as susbtrate incubated for 30 mins prior to substrate addition for 10 mins by LC-MS/MS analysis; format: ADME
Sequence of Cytochrome P450 2C19 (P33261 whole entry): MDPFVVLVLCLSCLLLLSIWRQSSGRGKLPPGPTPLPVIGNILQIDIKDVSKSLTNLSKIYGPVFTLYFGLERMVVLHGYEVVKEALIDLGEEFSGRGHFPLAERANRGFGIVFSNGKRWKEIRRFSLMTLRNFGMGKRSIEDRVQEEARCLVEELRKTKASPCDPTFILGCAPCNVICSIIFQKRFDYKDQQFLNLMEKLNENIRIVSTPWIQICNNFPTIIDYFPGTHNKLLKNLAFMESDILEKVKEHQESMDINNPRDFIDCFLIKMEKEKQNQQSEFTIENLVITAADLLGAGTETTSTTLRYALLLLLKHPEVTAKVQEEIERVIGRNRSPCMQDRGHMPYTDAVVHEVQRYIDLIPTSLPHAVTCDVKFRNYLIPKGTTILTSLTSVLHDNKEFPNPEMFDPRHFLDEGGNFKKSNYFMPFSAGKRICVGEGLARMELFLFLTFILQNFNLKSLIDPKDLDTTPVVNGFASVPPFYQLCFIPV

[14] = Cmax in C57BL/6NCrlCrlj mouse at 10 mg/kg, po by LC-MS/MS analysis; format: ADME, organism-based; design: dose 10 mg/kg, route oral; details: in vivo
Procedure, shortened: (§4)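 Male C57BL/6NCrlCrlj mice dosed orally at 10 mg/kg in 10% Cremophor EL, 5% DMSO in saline. Tail-vein blood was taken at set time points and spun to plasma. Quantified by LC-MS/MS (MRM, positive mode) with internal standard and a 1/x²-weighted calibration. Parameters came from noncompartmental analysis.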

[15] = Oral bioavailability in C57BL/6NCrlCrlj mouse at 10 mg/kg by LC-MS/MS analysis; format: ADME, organism-based; details: in vivo
Procedure, shortened: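 Oral dose of 10 mg/kg in 10% Cremophor EL, 5% DMSO in saline; intravenous reference of 1 mg/kg in 10% DMSO in water; male C57BL/6NCrlCrlj mice. Tail-vein plasma was quantified by LC-MS/MS. F% = (mean AUC0–inf po/dose po)/(mean AUC0–inf iv/dose iv) × 100.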

[16] = biological target: T1, Cytochrome P450 1A2 (Homo sapiens, UniProt P05177); assay: Inhibition of CYP1A2 in human liver microsomes using phenacetin as susbtrate incubated for 30 mins prior to substrate addition for 10 mins by LC-MS/MS analysis; format: ADME
T1 sequence (P05177 whole entry): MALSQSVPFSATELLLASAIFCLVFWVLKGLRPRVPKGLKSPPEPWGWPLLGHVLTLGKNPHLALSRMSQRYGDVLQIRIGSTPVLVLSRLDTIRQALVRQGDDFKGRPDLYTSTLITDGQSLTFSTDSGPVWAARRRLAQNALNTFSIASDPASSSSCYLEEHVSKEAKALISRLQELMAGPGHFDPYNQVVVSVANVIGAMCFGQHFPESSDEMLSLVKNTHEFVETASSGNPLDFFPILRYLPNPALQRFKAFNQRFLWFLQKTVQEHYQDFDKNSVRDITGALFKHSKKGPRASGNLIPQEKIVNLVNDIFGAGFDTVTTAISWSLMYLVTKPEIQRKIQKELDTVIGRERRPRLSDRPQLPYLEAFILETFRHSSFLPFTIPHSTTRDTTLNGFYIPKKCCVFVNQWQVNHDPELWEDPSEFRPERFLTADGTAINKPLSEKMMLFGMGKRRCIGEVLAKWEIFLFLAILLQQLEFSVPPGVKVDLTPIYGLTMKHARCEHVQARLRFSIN

[17] = biological target: Cytochrome P450 2C9 (Homo sapiens, UniProt P11712); assay: Inhibition of CYP2C9 in human liver microsomes using tolbutamide as susbtrate incubated for 30 mins prior to substrate addition for 10 mins by LC-MS/MS analysis; format: ADME
Sequence of Cytochrome P450 2C9 (P11712 whole entry): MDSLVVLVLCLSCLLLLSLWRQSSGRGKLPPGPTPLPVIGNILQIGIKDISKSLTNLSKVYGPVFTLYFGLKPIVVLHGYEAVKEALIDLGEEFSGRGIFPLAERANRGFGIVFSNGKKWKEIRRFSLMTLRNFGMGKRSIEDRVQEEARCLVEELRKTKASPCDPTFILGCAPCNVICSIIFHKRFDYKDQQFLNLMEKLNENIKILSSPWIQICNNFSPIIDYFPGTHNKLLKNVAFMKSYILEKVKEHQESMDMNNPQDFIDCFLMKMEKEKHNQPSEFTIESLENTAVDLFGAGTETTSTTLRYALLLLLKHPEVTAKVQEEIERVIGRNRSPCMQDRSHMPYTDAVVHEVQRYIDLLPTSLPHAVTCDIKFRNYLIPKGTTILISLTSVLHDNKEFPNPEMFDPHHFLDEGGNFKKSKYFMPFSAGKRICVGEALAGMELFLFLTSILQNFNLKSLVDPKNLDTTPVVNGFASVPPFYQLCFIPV

[18] = AUC (0 to infinity) in C57BL/6NCrlCrlj mouse at 10 mg/kg, po by LC-MS/MS analysis; format: ADME, organism-based; design: dose 10 mg/kg, route oral, time infinity; details: in vivo; procedure, shortened: as §4

In the case of `Cc1ncc(OC[C@@]2(c3cccc(F)c3)C[C@H]2C(=O)Nc2ccc(F)cn2)c(C)n1` [LEMBOREXANT], the Vd [1] is reported as 2.71 L/kg, the concentration at 3 h [2] is reported as 0.0076 µM and the AUC(0-inf) [3] is reported as 1.03 µg·h/mL. The IC50 at 30 min [4] was > 20 µM, the Tmax [5] was 1 h and the Time [6] was 77.1 min. For the same compound, the IC50 [7] was > 20 µM, the concentration at 3 h [8] was 0.158 µM and the remaining at 0.25 h, 0.1 µM [9] was 90%. The Time [10] was 75.3 min, the Time [11] was 95.5 min and the bioavailability [12] was 13.4%. The IC50 [13] was > 20 µM, the Cmax [14] was 0.488 µg/mL and the bioavailability [15] was 18.5%. For the same compound, the IC50 [16] was > 20 µM, the IC50 [17] was > 20 µM and the AUC(0-inf) [18] was 1.91 µg·h/mL.
